47 molecules from ChEMBL document CHEMBL5214982, “Identification and Biochemical Characterization of Pyrrolidinediones as Novel Inhibitors of the Bacterial Enzyme MurA” (J Med Chem, 2022) can be followed below.

The source made the active and inactive calls. The rule behind the calls is not given here.

Series [1] has as its target UDP-N-acetylglucosamine 1-carboxyvinyltransferase (Escherichia coli K-12) (UniProt P0A749). Put plainly: Inhibition of wild type his tagged Escherichia coli K12 MurA at 20 uM using UDP-N-acetylglucosamine as substrate preincubated with substrate for 30 mins prior to compound addition for 15 mins followed by DTT and PEP addition and measured after 30 mins by malachite green based microplate reader analysis relative to control. The following applies: time 45.0 min.

Series [2] deals with UDP-N-acetylglucosamine 1-carboxyvinyltransferase (Escherichia coli K-12, UniProt P0A749). As to the kind of experiment: Inhibition of wild type his tagged Escherichia coli K12 MurA using UDP-N-acetylglucosamine as substrate […] for 15 mins followed by DTT and PEP addition and measured after 30 mins by malachite green based microplate reader analysis.
Sequence of UDP-N-acetylglucosamine 1-carboxyvinyltransferase (P0A749 whole entry): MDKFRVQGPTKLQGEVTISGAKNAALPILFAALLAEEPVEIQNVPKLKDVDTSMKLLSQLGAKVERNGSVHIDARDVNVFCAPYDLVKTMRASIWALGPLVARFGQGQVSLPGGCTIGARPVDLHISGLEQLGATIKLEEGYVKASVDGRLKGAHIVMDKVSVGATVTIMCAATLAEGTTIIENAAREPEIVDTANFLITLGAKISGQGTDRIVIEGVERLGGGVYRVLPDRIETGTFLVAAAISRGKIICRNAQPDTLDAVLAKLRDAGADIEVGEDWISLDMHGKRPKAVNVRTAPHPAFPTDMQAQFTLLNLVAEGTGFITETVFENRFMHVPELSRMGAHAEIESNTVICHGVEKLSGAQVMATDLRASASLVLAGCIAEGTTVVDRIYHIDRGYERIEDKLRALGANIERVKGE
The next series relates to MRC5. Put plainly: Cytotoxicity against human MRC5 cells at upto 100 uM incubated for 24 hrs by MTT assay. The settings on record: mrc5, 24 h. It is filed as toxicity, cell-based. A digest of the protocol: (§1)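 MRC-5 (20,000/well) or HepG2 (25,000/well) seeded, treated next day for 24 h with eight concentrations up to 100 μM (DMSO solutions). Viability by MTT: medium replaced with 0.5 mg/ml MTT in DMEM, cells lysed in DMSO, absorbance at 560 nm. Three independent experiments.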

In another series the test system is HepG2. As to the kind of experiment: Cytotoxicity against human HepG2 cells at upto 100 uM incubated for 24 hrs by MTT assay. The class given is toxicity, cell-based. The following applies: hepg2, 24 h. A digest of the protocol:
as §1

Series [3] in a line: Stability in human S9 fractions assessed as degradation at measured after 2 hrs by HPLC-MS analysis. The following applies: read-out: Drug degradation. It is filed as ADME, subcellular, Liver, S9 fraction.
Series [4] is described as follows: Stability in human S9 fractions assessed as half life at by HPLC-MS analysis. It is filed as ADME, subcellular, Liver, S9 fraction.
Series [5] in a line: Stability in human plasma assessed as degradation at measured after 4 hrs by HPLC-MS analysis. The class given is ADME, cell-free. The settings on record: read-out: Drug degradation.
Series [6] is described as follows: Stability in human plasma assessed as half life at by HPLC-MS analysis. It is filed as ADME, cell-free.
The target in series [7] is UDP-N-acetylglucosamine 1-carboxyvinyltransferase (Escherichia coli K-12) (UniProt P0A749). As to the kind of experiment: Inhibition of wild type his tagged Escherichia coli K12 MurA at 0.2 uM using UDP-N-acetylglucosamine as substrate preincubated with substrate for 15 mins prior to compound addition for 15 mins followed by DTT and PEP addition by dilution assay. An outline of the steps:
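His-tagged WT MurA (30 μg) preincubated with 400 μM UNAG for 15 min, then with inhibitor (10 μM) for another 15 min. Mixture diluted 1:50 into master mix of 150 μM UNAG, 150 μM PEP, 2 mM DTT and 25 mM Tris-HCl pH 7.5 (final), giving 0.2 μM inhibitor; incubated 37°C 30 min. Malachite green/molybdate stop, A625 after 5 min, minus no-enzyme blank; three independent experiments.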

Series [8] has the same target. As to the kind of experiment: Inhibition of wild type his tagged Escherichia coli K12 MurA at 2 uM using UDP-N-acetylglucosamine as substrate […] for 15 mins followed by DTT and PEP addition and measured after 30 mins by malachite green based microplate reader analysis relative to control. The settings on record: time 45.0 min.
Series [9] concerns UDP-N-acetylglucosamine 1-carboxyvinyltransferase (Escherichia coli K-12), P0A749 [C115D]. Put plainly: Inhibition of […] his tagged Escherichia coli K12 MurA C115D mutant at 2 uM using UDP-N-acetylglucosamine as substrate in presence of DTT and PEP by microplate reader analysis relative to control. The following applies: time 45.0 min. An outline of the steps: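 His-tagged C115D MurA preincubated directly with compounds (no UNAG preincubation) 15 min rt; fosfomycin and test compound each 2 μM final, 2% DMSO. Master mix added: 150 μM UNAG, 150 μM PEP, 2 mM DTT, 25 mM Tris-HCl pH 7.5; 37 °C 30 min. Malachite green/molybdate stop, A625 after 5 min, no-enzyme background subtracted; three independent experiments.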
Sequence of UDP-N-acetylglucosamine 1-carboxyvinyltransferase (Escherichia coli K-12), P0A749 [C115D] (P0A749 whole entry C115D): as the sequence (P0A749 whole entry) above, with C115D counted along it

Sequence of UDP-N-acetylglucosamine 1-carboxyvinyltransferase (Escherichia coli K-12) (P0A749 whole entry): as the sequence (P0A749 whole entry) above

In the case of `CC(C)(C)OC(=O)C1=C(O)C(=O)N(c2nc3ccc(Cl)cc3s2)C1c1ccccc1` (centres undefined), the inhibition in [1] was 38%.
Still for that read-out and setting: the value for `CCOC(=O)C1=C(O)C(=O)N(c2nc3ccc(Cl)cc3s2)C1c1ccc(Cl)cc1` (centres undefined) was 34%.
Take `CCOC(=O)C1=C(O)C(=O)N(c2nc3ccc(Cl)cc3s2)C1c1ccc(-c2ccccc2)cc1` (centres undefined): in series [1], the inhibition came out at 78%. In series [2], this molecule returned a half-maximal inhibitory concentration (IC50) of 5.1 µM. Also, the Activity result in the series with MRC5 and in the series on HepG2 was “Non-Toxic” throughout.
Regarding `CCOC(=O)C1=C(O)C(=O)N(c2nc3ccc(Cl)cc3s2)C1c1ccccc1` (centres undefined), in series [1], the inhibition amounted to 14%.
On the same count and under the same terms, the value for `CCOC(=O)C1=C(O)C(=O)N(c2ccc(Cl)cc2)C1c1ccc(Cl)cc1` (centres undefined) was 14%.
In the case of `CCOC(=O)C1=C(O)C(=O)N(c2nc3ccc(C)cc3s2)C1c1cccnc1` (centres undefined), the inhibition in series [1] is 29%.
On to `CCOC(=O)C1=C(O)C(=O)N(c2nc3c(Cl)cccc3s2)C1c1ccccc1` (centres undefined), for which the inhibition in [1] was 18%.
Take `CCOC(=O)C1=C(O)C(=O)N(c2nc3c(Cl)cccc3s2)C1c1ccc(-c2ccccc2)cc1` (centres undefined): in [1], the inhibition stood at 73%. This molecule yielded an IC50 in [2] of 7 µM.
`C[C@]12CC[C@H]3[C@@H](CCC4=CC(=O)CC[C@@]43C)[C@@H]1CC[C@@H]2O` [TESTOSTERONE]: the metabolised at 2 h in series [3] turned out to be 89%. In series [4], the t1/2 is 5.9 min.
With `Cc1ccc2nc(N3C(=O)C(O)=C(C(=O)OCCO)C3c3ccc(-c4ccc(Cl)cc4)o3)sc2c1` (centres undefined), the inhibition in series [1] stood at 43%.
In the case of `CCOC(=O)C1=C(O)C(=O)N(c2nc3ccc(C)cc3s2)C1c1ccccc1-c1cccs1` (centres undefined), the inhibition in series [1] was determined as 50%. Moreover, the concentration for half-maximal inhibition (IC50) in [2] turned out to be 22 µM.
`CCOC(=O)C1=C(O)C(=O)N(c2nc3ccc(C)cc3s2)C1c1ccccc1` (centres undefined): the inhibition in series [1] stood at 26%.
Same read-out and setting: under `CCOC(=O)C1=C(O)C(=O)N(c2nc3ccc(C)cc3s2)C1c1ccc2cc(O)ccc2c1` (centres undefined) stands 43%.
For `CCOC(=O)C1=C(O)C(=O)N(c2nc3c(OC)cccc3s2)C1c1ccc(-c2ccccc2)cc1` (centres undefined), the inhibition in series [1] worked out at 31%. Besides, in series [2], inhibition was half-maximal at 25 µM (IC50).
The matching figures for `CCOC(=O)C1=C(O)C(=O)N(c2nc3cc(C)c(C)cc3s2)C1c1ccc(-c2ccccc2)cc1` (centres undefined): 85% and 5.8 µM.
In the case of `CCOC(=O)C1=C(O)C(=O)N(c2nc3ccc(C)cc3s2)C1c1ccco1` (centres undefined), the inhibition in [1] was 21%.
As to `CCOC(=O)C1=C(O)C(=O)N(c2ccccc2)C1c1ccc(-c2ccccc2)cc1` (centres undefined), the inhibition in [1] was 13%.
As to `CCOC(=O)C1=C(O)C(=O)N(c2nc3ccc(C)cc3s2)C1c1cc(-c2ccccc2)cs1` (centres undefined), the inhibition in series [1] was found to be 72%. In series [2], this molecule displayed an IC50 of 9.9 µM.
In the case of `Cc1ccc2nc(N3C(=O)C(O)=C(C(=O)OC(C)(C)C)C3c3ccccc3)sc2c1` (centres undefined), the inhibition in [1] is 38%.
With `CCOC(=O)C1=C(O)C(=O)N(Cc2ccc(Cl)cc2)C1c1ccc(-c2ccccc2)cc1` (centres undefined), the inhibition in series [1] amounted to 40%.
For the molecule `CCOC(=O)C1=C(O)C(=O)N(c2nc3ccc(C)cc3s2)C1c1ccc(-c2ccc(Cl)cc2)o1` (centres undefined), the inhibition in series [1] was 75%. Also, in [2], the IC50 came to 9.9 µM.
With `CCOC(=O)C1=C(O)C(=O)N(c2nc3ccc(C)cc3s2)C1c1ccc(-c2ccccc2)o1` (centres undefined), the inhibition in series [1] was 37%.
As for `CCOC(=O)C1=C(O)C(=O)N(c2nc3ccc(OC)cc3s2)C1c1ccc(-c2ccccc2)cc1` (centres undefined), in series [1], the inhibition came out at 51%. Further, in [2], 22 µM corresponded to half-maximal inhibition (IC50).
Regarding `CCOC(=O)C1=C(O)C(=O)N(c2nc3c(s2)CCCC3)C1c1ccccc1` (centres undefined), in [1], the inhibition worked out at 14%.
As to `CCOC(=O)C1=C(O)C(=O)N(c2nc3ccccc3s2)C1c1ccccc1` (centres undefined), the inhibition in series [1] came out at 0%.
Still for that read-out and setting: under `CCOC(=O)C1=C(O)C(=O)N(c2nc3ccc(C)cc3s2)C1c1ccc(O)cc1` (centres undefined) stands 23%.
For `CCOC(=O)C1=C(O)C(=O)N(c2nc3ccc(C)cc3s2)C1c1ccccc1-c1ccccc1` (centres undefined), the inhibition in series [1] is 57%. The molecule further gave an IC50 in series [2] of 17 µM.
With `CCOC(=O)C1=C(O)C(=O)N(c2nc3c(F)cc(F)cc3s2)C1c1ccc(-c2ccccc2)cc1` (centres undefined), the inhibition in series [1] stood at 76%. Also, in series [2], the IC50 was determined as 7.5 µM.
With `CCOC(=O)C1=C(O)C(=O)N(c2nc3c(C)cccc3s2)C1c1ccccc1` (centres undefined), the inhibition in [1] came out at 0%.
Turning to `CCOC(=O)C1=C(O)C(=O)N(c2nc3ccc(C)cc3s2)C1c1cccc2ccccc12` (centres undefined), in series [1], the inhibition came to 54%. The half-inhibitory concentration (IC50) in series [2] turned out to be 15 µM.
As for `CCOC(=O)C1=C(O)C(=O)N(c2nc3ccccc3s2)C1c1ccc(-c2ccccc2)cc1` (centres undefined), the inhibition in series [1] came out at 45%.
As to `CCOC(=O)C1=C(O)C(=O)N(c2nc3ccc(C)cc3s2)C1c1ccc(-c2ccccc2)cc1` (centres undefined), the inhibition in series [1] came out at 76%. The molecule also yielded a half-inhibitory concentration (IC50) in series [2] of 8.5 µM.
The matching figures for `CCOC(=O)C1=C(O)C(=O)N(c2nc3ccc(C(F)(F)F)cc3s2)C1c1ccc(-c2ccccc2)cc1` (centres undefined): 70% and 6.1 µM.
For `CCOC(=O)C1=C(O)C(=O)N(c2nc3ccc(C)cc3s2)C1c1ccc2ccccc2c1` (centres undefined), the inhibition in series [1] is 44%.
On the same count and under the same terms, the value for `CCOC(=O)C1=C(O)C(=O)N(c2nc3ccc(C)cc3s2)C1c1ccc(-c2ccc(Cl)nn2)cc1` (centres undefined) was 36%.
Consider `CCOC(=O)C1=C(O)C(=O)N(c2nc3ccc(C)cc3s2)C1c1ccc(OC)c2ccccc12` (centres undefined), for which, in series [1], the inhibition turned out to be 74%. In addition, half-maximal inhibition in series [2] (IC50) was put at 9.5 µM.
Take `CCCCNc1ccc(C(=O)OCCN(C)C)cc1` [TETRACAINE]: in [5], the metabolised at 4 h was determined as 100%. For the same molecule, the t1/2 in series [6] is 20 min.
As to `CCOC(=O)C1=C(O)C(=O)N(c2nc3ccc(Oc4ccccc4)cc3s2)C1c1ccccc1` (centres undefined), the inhibition in series [1] worked out at 53%. The molecule further came in with an IC50 in series [2] of 17 µM.
With `CCOC(=O)C1=C(O)C(=O)N(c2ccc(-c3ccccc3)cc2)C1c1ccccc1` (centres undefined), the inhibition in [1] is 19%.
Regarding `COC(=O)C1=C(O)C(=O)N(c2nc3ccc(C)cc3s2)C1c1ccc(-c2ccc(Cl)cc2)o1` (centres undefined), in [1], the inhibition came to 59%. Inhibition in series [2] was half-maximal at 16 µM (IC50).
With `CCOC(=O)C1=C(O)C(=O)N(c2nc3ccc(C)cc3s2)C1c1cccs1` (centres undefined), in [1], the inhibition was determined as 14%.
The same measure, in the same setting: under `CCOC(=O)C1=C(O)C(=O)N(c2nc3ccc(C)cc3s2)C1c1nc2ccccc2s1` (centres undefined) stands 12%.
Turning to `CCOC(=O)C1=C(O)C(=O)N(c2nc3ccc(Br)cc3s2)C1c1ccc(-c2ccccc2)cc1` (centres undefined), the inhibition in series [1] turned out to be 52%. The molecule also came in with an IC50 in series [2] of 21 µM.
Take `CCOC(=O)C1=C(O)C(=O)N(c2nc3c(ccc4ccccc43)s2)C1c1ccccc1` (centres undefined): in series [1], the inhibition is 36%.
For `C[C@@H]1O[C@@H]1P(=O)(O)O` [FOSFOMYCIN], the inhibition was 78% in series [1], 31% in [8] and -4% in series [9]. The molecule further displayed a half-inhibitory concentration (IC50) in series [2] of 5.3 µM. Further, the inhibition result in [7] was “Active”.
For `Cc1cccc2sc(N3C(=O)C(O)=C(C(=O)OC(C)(C)C)C3c3ccccc3)nc12` (centres undefined), in series [1], the inhibition amounted to 67%. Besides, the concentration for half-maximal inhibition (IC50) in series [2] is 11 µM.
In the case of `CCOC(=O)C1=C(O)C(=O)N(c2nc3ccc(C)cc3s2)C1c1ccc(-c2ccc(C(F)(F)F)cc2Cl)o1` (centres undefined), the inhibition in series [1] stood at 94%. Also, in series [2], the IC50 worked out at 4.8 µM.
